In the first assay the test system is CHO. The assay can be described thus: Agonist activity at human alpha1L-adrenoceptor expressed in CHO cells co-expressing CRELD1alpha assessed as induction of calcium mobilization after 60 mins by fluorometric imaging plate reader assay relative to control noradrenaline. Type of assay: cell-based.
Conditions: not given
In short, it runs like this: (§1)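 CHO cells (α1L-dominant) expressing human α1A-AR plus human CRELD1α were plated and grown overnight at 37°C under CO2. Cells were loaded with Calcium 5 indicator dye for 60 min at 37°C, then calcium influx was read by FLIPR. Activity is expressed as EC50 relative to the noradrenaline EC50.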
In general terms: A change in cytosolic calcium serves as a functional read-out for many receptors and channels.
Turning to `CC(C)c1cc(Cl)cc2c1CCC2C1=NCCN1` (stereo not given), the Ratio was 0.08.

For `Clc1cc(CC2=NCCN2)c2c(c1)C1(CCO2)CC1`, the Ratio is 0.088.

Turning to `Cc1c(CC2=NCCN2)cc(Cl)cc1C(C)C`, the Ratio was 0.043.

As to `CC1(C)CCCc2c(CC3=NCCN3)cc(Cl)cc21`, the Ratio turned out to be 0.028.

In the case of `CC(C)c1cc(Cl)cc(CC2=NCCN2)c1`, the Ratio was 0.52.

As to `CC1(C)CCc2c(CC3=NCCN3)cc(Cl)cc21`, the Ratio came to 0.12.

For the compound `CC(C)c1cc(Cl)cc2c1NCCC2C1=NCCN1` (stereo not given), the Ratio is 0.0028.

`CC1CCCc2c(CC3=NCCN3)cc(Cl)cc21` (stereo not given): the Ratio amounted to 0.063.

Consider `CC(C)c1cc(Cl)cc2c1OCCC2C1=NCCN1` (stereo not given), for which the Ratio was 0.014.

Take `CC(C)c1cc(Cl)cc2c1CCCC2C1=NCCN1` (stereo not given): the Ratio is 0.024.

On to `Clc1cc(CC2=NCCN2)c2c(c1)C1(CCC2)CC1`, for which the Ratio was 0.025.

System in a further assay: not listed separately
The assay can be described thus: (§2) Agonist activity at human alpha1L-adrenoceptor expressed in CHO cells co-expressing CRELD1alpha assessed as induction of calcium mobilization after 60 mins by fluorometric imaging plate reader assay. Type of assay: cell-based. Conditions: 1 h. In short, it runs like this:
as §1
`NC[C@H](O)c1ccc(O)c(O)c1`: the half-maximal effective concentration (EC50) (usually the concentration needed to bring the measured effect to its halfway point) worked out at 1020 nM.

A further assay deals with CHO. The assay is described as §2. It is filed as cell-based.
Conditions: not given
The method in brief: as §1
In the case of `Cc1ccc(Cl)cc1CC1=NCCN1`, the Activity was 0%.

Regarding `Cc1c(CC2=NCCN2)cccc1C(C)C`, the Activity worked out at 36%.

The next assay is filed under the species Rattus norvegicus. The assay can be described thus: Agonist activity at alpha1L-adrenoceptor in Wistar rat isolated bladder neck assessed as induction of muscle contraction.
Conditions: not given
The method in brief:
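Male Wistar rats anaesthetised with sodium pentobarbital (50 mg/kg) and killed. Bladder neck was isolated and cleaned in modified Krebs-Henseleit solution gassed with 95% O2/5% CO2. Strips were mounted in organ baths of the same solution at 37°C. Contraction was recorded across increasing doses, with noradrenaline as reference agonist.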
`CC(C)c1cc(Cl)cc2c1NCCC2C1=NCCN1` (stereo not given): the Activity entry is “Dose-dependent effect”.

Values taken from ChEMBL document CHEMBL3600326, “Discovery of potent α1L-adrenoceptor agonists: Design and synthesis of bicyclic derivatives” (Bioorg Med Chem Lett, 2015).
